Assay results of several laboratories.
Protocols differ between the studies behind these lines.
Target: Serine/threonine-protein kinase 4 (STK4, Homo sapiens, UniProt Q13043)
Sequence (Q13043 1-487, as in one of the studies): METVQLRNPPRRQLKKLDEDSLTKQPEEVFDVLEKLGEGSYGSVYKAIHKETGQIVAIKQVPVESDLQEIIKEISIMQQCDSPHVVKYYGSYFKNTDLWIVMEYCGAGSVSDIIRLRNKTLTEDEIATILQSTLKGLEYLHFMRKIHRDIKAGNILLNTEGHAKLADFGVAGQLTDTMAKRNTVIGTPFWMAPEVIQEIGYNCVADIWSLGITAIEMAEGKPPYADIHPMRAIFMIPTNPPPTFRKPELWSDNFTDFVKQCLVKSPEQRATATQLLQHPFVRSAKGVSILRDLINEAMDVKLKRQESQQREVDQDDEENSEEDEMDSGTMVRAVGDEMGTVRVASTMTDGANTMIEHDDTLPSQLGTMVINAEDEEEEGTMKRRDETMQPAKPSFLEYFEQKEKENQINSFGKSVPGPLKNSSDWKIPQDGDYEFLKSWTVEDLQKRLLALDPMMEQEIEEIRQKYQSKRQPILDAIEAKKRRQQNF

`C1=C/COCc2cc(ccc2OCCN2CCCC2)Nc2nccc(n2)-c2cccc(c2)COC/1` gave a remaining signal of 100% (cell-free assay; 0.1 µM).
`CN1CCN(C(=O)c2ccc(NC(=O)Nc3ccc(N(C)c4ccnc(Nc5ccc(CS(C)(=O)=O)cc5)n4)cc3)cc2)CC1` has a remaining binding of 96% (binding, competition with immobilised ligand; 1 µM).
`CO[C@@H]1[C@H](N(C)C(=O)c2ccccc2)C[C@H]2O[C@]1(C)n1c3ccccc3c3c4c(c5c6ccccc6n2c5c31)C(=O)NC4` has an inhibition of 78% (enzyme activity, inhibitor; 1 µM).
`COc1ccc2[nH]c3c4[nH]c5ccc(OC)cc5c4c4c(c3c2c1)C(=O)NC4=O` gave a remaining binding of 100% (binding, competition with immobilised ligand; 1 µM).
The inhibition of `Cc1cc(O)c(-c2ccc([C@@H](C)CN(C)C)cc2)c2c1[nH]c(=O)c1sccc12` is reported as -0.517% (enzyme activity, inhibitor; 0.1 µM).
`C=CC(=O)N1CCC([C@@H]2CCNc3c(C(N)=O)c(-c4ccc(Oc5ccccc5)cc4)nn32)CC1` gave an inhibition of 0% (enzyme activity, inhibitor; 1 µM).
`CCCCC(=O)Nc1ccc(-c2ccc3ncn(CCC)c(=O)c3c2)cn1` has a remaining binding of 95% (binding, competition with immobilised ligand; 0.5 µM).
`C#Cc1cc(-c2cc(Nc3nc(N[C@@H](C)c4ccc(F)cn4)ncc3Cl)n[nH]2)ccc1C=O` has an inhibition of 54.5% (enzyme activity, inhibitor; 0.2 µM).
With `COc1ccc2oc(-c3ccc4nc(N)oc4c3)c/c(=N\c3ccccc3NC(=O)CCN)c2c1` the remaining binding was 111% (binding; 1 µM).
